Published values pooled from the literature.
Protocols differ between the studies behind these lines.
Target: Mitogen-activated protein kinase 8 (MAPK8, Homo sapiens, UniProt P45983)

`CC(=O)C1=C(C)N(c2cccc(C(F)(F)F)c2)C(=O)N[C@@H]1c1ccc(C#N)nc1` gave a remaining binding of 100% (cell-free assay; competition with immobilised ligand; 1 µM).
With `Nc1ncnc2occ(-c3ccc(NC(=O)Nc4cc(C(F)(F)F)ccc4F)cc3)c12` the remaining signal was 11% (cell-free assay; inhibitor; 20 µM).
For `FC(F)c1nc2ccccc2n1-c1nc(N2CCOCC2)nc(N2CCOCC2)n1`, the remaining activity was 93% (enzyme activity; inhibitor; 10 µM).
With `CC(C)(C)c1nc(-c2cccc(NS(=O)(=O)c3c(F)cccc3F)c2F)c(-c2ccnc(N)n2)s1` the remaining activity was 89% (enzyme activity; inhibitor; radiometric; 1 µM).
The remaining binding of `CCCOc1ccc([C@@H]2[C@@H](C(=O)O)[C@H](c3ccc4c(c3)OCO4)CN2CC(=O)Nc2c(CC)cccc2CC)cc1` is reported as 87% (cell-free assay; competition with immobilised ligand; 1 µM).
For `O=C(Nc1cnn(-c2csc(C(=O)NC3COC3)c2)c1)Nc1ccccc1Cl`, the remaining activity was 57.6% (enzyme activity; inhibitor; 5 µM).
The ΔTm of `Cn1c2c(c3ccc(Cl)c(Cl)c31)C(C#N)C1(CCNCC1)NC2=O` (racemic) is reported as 0.2 °C (thermal stability; DSF; 10 µM).
With `Nc1nc(Nc2ccccc2)sc1C(=O)c1c(F)cccc1F` the remaining activity was 75% (enzyme activity; inhibitor; 10 µM).
The remaining signal of `O=C1Nc2ccc(Cl)cc2C1=Cc1cc(Cl)c(O)c(Cl)c1` is reported as 82.8% (cell-free assay; 0.5 µM).
`COc1ccc2c(c1)O[C@H](c1ccc(OC)c(OC)c1)C[C@@H]2NC(=O)C1(c2ccc3c(c2)OC(F)(F)O3)CC1` gave a remaining binding of 96% (cell-free assay; competition with immobilised ligand; 1 µM).
`CSc1nc(C)c(-c2ccnc(Nc3ccc(N4CCOCC4)cc3)c2)[nH]1` gave an inhibition of 88.6% (enzyme activity; inhibitor; 10 µM).
`COc1cc2c(N3CCN(C(=O)Nc4ccc(OC(C)C)cc4)CC3)ncnc2cc1OCCCN1CCCCC1` gave a remaining signal of 105% (cell-free assay; 0.5 µM).
With `O=C(Nc1ccc(Oc2ccc(F)cc2)cc1)N1CCc2ncccc2[C@H]1c1ccc(F)cc1` the remaining binding was 91% (cell-free assay; competition with immobilised ligand; 1 µM).
The remaining activity of `COc1cc(Nc2cnc(C#N)c(O[C@H](C)CN(C)C)n2)ncc1-c1cnn(C)c1` is reported as 93% (enzyme activity; inhibitor; radiometric; 10 µM).
For `CN(C)C1CCN(CC#Cc2nn(C3CCCC3)c3nc(NCc4ccccc4)ncc23)C1` (centres unmarked), the inhibition was 1% (enzyme activity; inhibitor; FRET; 0.1 µM).
With `O=C(Nc1cnn(-c2csc(C(=O)NC3COC3)c2)c1)Nc1c(F)cccc1Cl` the remaining activity was 49.1% (enzyme activity; inhibitor; 5 µM).
With `Cc1ccc(NC(=O)c2ccc(C)c(C(F)(F)F)c2)cc1C#Cc1nn(C2CCC(O)CC2)c2ncnc(N)c12` (centres unmarked) the remaining signal was 35% (cell-free assay; 10 µM).
With `N#CC(c1ccnc(NCCc2cccnc2)n1)c1nc2ccccc2s1` (centres unmarked) the remaining activity was 87.6% (enzyme activity; inhibitor; 0.5 µM).
With `CO[C@@H](C)c1c(Nc2ccc([C@@H](N(C)C(=O)C3CCS(=O)(=O)CC3)C(F)(F)F)cc2)cnc2cc(Cl)nn12` the remaining binding was 69% (cell-free assay; competition with immobilised ligand; 1 µM).
`CC1(C)NC(=O)c2[nH]c3c(Cl)c(Cl)ccc3c2C1C#N` (centres unmarked) gave a ΔTm of 0.8 °C (thermal stability; DSF; 10 µM).
The activity vs control of `Cc1cc(NC(=O)c2cccc3cc(-c4cccc5[nH]nc(N)c45)ccc23)ccc1F` is reported as 103% (enzyme activity; inhibitor; 0.1 µM).
`CC1=C(C#N)[C@@H](c2ccc3[nH]nc(C)c3c2)C(C#N)=C(c2ccc(Cl)cc2)N1` gave a remaining binding of 65.2% (cell-free assay; competition with immobilised ligand; 1 µM).
`CCN1CCC2(CC1)NC(=O)c1c(c3ccc(Cl)c(Cl)c3n1C)C2C#N` (racemic) gave a ΔTm of 0.6 °C (thermal stability; DSF; 10 µM).
For `COc1cc(-c2cc(-c3ccc(N4CCNCC4)cc3)cnc2C)cc(OC)c1OC`, the inhibition was 0% (enzyme activity; inhibitor; 0.1 µM).
The ΔTm of `CN1CCC2(CC1)NC(=O)c1c(c3ccc(Cl)c(Cl)c3n1C)C2C#N` (racemic) is reported as 0 °C (thermal stability; DSF; 10 µM).
The inhibition of `C=CC(=O)Nc1cc(Nc2nccc(Nc3cc(Cl)c(F)cc3C(C)(C)O)n2)c(OC)cc1N1CC[C@@H](N(C)C)C1` is reported as -3% (enzyme activity; inhibitor; 1 µM).
`CNCc1ccc(-c2cc(-c3nc(-c4ccc(S(=O)(=O)C(C)C)cc4)cnc3N)on2)cc1` gave an inhibition of 8% (enzyme activity; inhibitor; 2 µM).
`FC(F)(F)Oc1cccc(-c2cnc3ccc(-c4ccncc4)nn23)c1` has an activity vs control of 90% (enzyme activity; inhibitor; radiometric; 5 µM).
`Cn1c2c(c3ccc(Cl)c(Cl)c31)C(C#N)C(C)(C)NC2=O` (centres unmarked) has a ΔTm of 1.3 °C (thermal stability; DSF; 10 µM).
With `C[C@@H]1CN(c2cc(-c3nn(C)c4ccc(OC5(C)CC5)cc34)ncn2)C[C@H](C)O1` the remaining binding was 82% (cell-free assay; competition with immobilised ligand; 1 µM).
The remaining activity of `Cc1cnc(NC2CCOCC2)nc1-n1cnc(C(=O)NC(CN)c2cc(F)cc(Cl)c2)c1` (centres unmarked) is reported as 56% (enzyme activity; inhibitor; radiometric; 1 µM).
For `CN1CC(Oc2cnc(C#N)cc2-c2ccn3nc(NC(=O)C4CC4)cc3c2)C1`, the inhibition was -4% (enzyme activity; inhibitor; 1 µM).
`COc1cc2ncnc(Nc3ccc(Oc4ccccc4)cc3C)c2cc1OC` gave an inhibition of 1% (enzyme activity; inhibitor; 1 µM).
`CCS(=O)(=O)c1cc2cc(C[C@](O)(CC(C)(C)c3ccc(F)cc3C(N)=O)C(F)(F)F)[nH]c2cn1` gave a remaining binding of 100% (cell-free assay; competition with immobilised ligand; 1 µM).
`COc1cc(Cl)c(C(=O)N[C@@H](CN[C@H]2CC[C@@H](N)CC2)Cc2ccc(C#N)cc2)cc1-c1ccc(CN[C@H](C)c2ccc(C)cc2)o1` has a remaining activity of 100% (enzyme activity; inhibitor; 1 µM).
